# STAT3 blocker: inhibitors of IL-6 induced STAT3 signaling. AID 862. 190,000 tested, 0.89% active. inhibition, % at 5.5 µM. U3A cells, IL-6 STAT3-luciferase reporter, luminescence; host cell line lacks STAT1;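 active means inhibition above the mean inhibition across all screened compounds plus 3 SD, cut at about 44% in these data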;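 further: 0% = DMSO only wells and 100% = 100 µM nifuroxazide control wells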
# STAT1 blocker: reduces IFN-gamma driven STAT1 reporter signal. NIH 3T3 STAT1-luciferase reporter, luminescence. AID 920. 200,000 tested, 0.35% active. inhibition, % at 5.5 µM;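 active means inhibition above a set limit, the mean inhibition across all tested compounds plus 3 SD, cut at about 34% in these data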;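 further: 0% = IFN-gamma with DMSO and 100% = IFN-gamma with 300 µM nifuroxazide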
# HSP90 inh: blocks HSP90-mediated luciferase refolding in reticulocyte lysate. Rabbit reticulocyte lysate, luciferase refolding luminescence, 3 h. inhibition, % at 5.6 µM. 290,000 tested, 0.91% active;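 active means inhibition above the screen-wide mean plus 3 SD, computed separately per campaign, cut at about 16% in these data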;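 further: 0% = DMSO wells and 100% = 60 µM geldanamycin wells; inhibitors lower the luminescence because luciferase stays unfolded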
# STAT3 activator: activators of IL-6 induced STAT3 signaling; U3A cells, IL-6 STAT3-luciferase reporter, luminescence; 100% = signal with IL-6 EC80 alone; activation (% of control), % at 5.6 µM; 190,000 tested, 0.91% active;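 active means activation above the screen-wide mean of compound activation plus 3 SD, cut at about 130% in these data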;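 further: 0% = background luminescence of wells with medium and substrate only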
#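 Material: STAT3-luciferase reporter U3A cells; Probe or stimulus: IL-6 (33 ng/mL); Incubation: compound pre-incubation 1 h before IL-6, then 6 h stimulation at 37 °C; Technique: luminescence from STAT3-driven luciferase reporter; Evaluation: % activation versus median of IL-6-stimulated wells; Controls: IL-6-only high control.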
# PPC-1+TRAIL kill: PPC-1 cancer cell killing with TRAIL present; 220,000 tested, 0.41% active; PPC-1 cells + TRAIL, ATPLite viability luminescence; cell killing (% activity), % at 4 µM or 5 µM; AID 1443;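 active means cell killing above 50% in the first pass at 4 µM, then a duplicate retest at 5 µM averaging 50% or more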;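 further: plate controls were cells with TRAIL plus DMSO for no effect and medium-only wells lacking cells for full effect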
# TRAIL sens C8: caspase-8 TRAIL sensitization. NB7+C8 cells + TRAIL, ATPlite viability luminescence. inhibition (viability loss, TRAIL sensitization), % at 10 µM. 360,000 tested, 1% active;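 active means compounds causing at least 50% loss of cell viability in the single-dose screen, relative to plate controls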
# HSP90 confirm: confirmation of HSP90 inhibitors; shares compounds with HSP90 inh; rabbit reticulocyte lysate, luciferase refolding luminescence, 3 h; inhibition, % at 5.9 µM; 2,300 tested, 64% active; in the data active means inhibition above about 18%;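 further: 0% = vehicle wells and 100% = reference inhibitor wells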
# luciferase ctr: firefly luciferase inhibition, HSP90 counter-screen. shares compounds with HSP90 inh. purified native firefly luciferase, luminescence. inhibition, % at 5.9 µM. 2,300 tested, 48% active;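 active means inhibition above the mean inhibition of all tested sample wells plus 3 SD, cut at about 10% in these data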;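 further: 0% = DMSO with luciferase and 100% = wells lacking luciferase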
# Target sequence (P08659 whole entry, looked up): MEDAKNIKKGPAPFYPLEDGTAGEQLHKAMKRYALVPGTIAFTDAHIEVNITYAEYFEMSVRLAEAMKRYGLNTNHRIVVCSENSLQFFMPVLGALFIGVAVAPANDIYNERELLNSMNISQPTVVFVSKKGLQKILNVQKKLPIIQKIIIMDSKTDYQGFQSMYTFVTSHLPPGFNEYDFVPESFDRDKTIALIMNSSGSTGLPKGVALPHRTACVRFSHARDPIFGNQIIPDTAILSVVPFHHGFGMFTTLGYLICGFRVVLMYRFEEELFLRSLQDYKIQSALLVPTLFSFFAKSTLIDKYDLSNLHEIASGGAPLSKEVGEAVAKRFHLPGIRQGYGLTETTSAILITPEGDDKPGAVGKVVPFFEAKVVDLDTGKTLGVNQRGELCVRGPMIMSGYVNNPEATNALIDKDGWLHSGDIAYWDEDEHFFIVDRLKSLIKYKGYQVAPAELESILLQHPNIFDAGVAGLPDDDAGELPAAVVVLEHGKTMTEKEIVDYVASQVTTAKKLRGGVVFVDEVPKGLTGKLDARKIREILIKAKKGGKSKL
# Numbers without * were called inactive; . = no result given. Compounds with a hit are over-represented: about 2.3% of the library has one in this group of screens.
SMILES,STAT3 blocker,STAT1 blocker,HSP90 inh,STAT3 activator,PPC-1+TRAIL kill,TRAIL sens C8,HSP90 confirm,luciferase ctr
c1coc(CNc2ncnc3sc4c(c23)CCCCC4)c1,8,-1,0,98,-2,5,.,.
CC(C)Oc1ccc(S(=O)(=O)N2CCOCC2)cc1NC(=O)c1nn(C)c(=O)c2ccccc12,.,.,.,.,.,19,.,.
COc1ccccc1N(Cc1ccccc1)S(=O)(=O)c1cccc(C(=O)Nc2cc(C)ccn2)c1,.,.,38*,.,.,61*,58*,41*
O=C(N=Nc1c(O)[nH]c2ccccc12)c1cc(NS(=O)(=O)c2cccs2)cc(NS(=O)(=O)c2cccs2)c1,-22,-5,-1,125,1,-3,.,.
CC(C)(C)c1ccc(C(=O)c2c[nH]c(C(=O)O)c2)cc1,9,-48,53*,99,5,12,63*,3
COc1ccc(/C(N)=N/OC(=O)c2cc(-c3ccccc3)nc3ccccc23)cc1,11,-3,-2,100,18,44,.,.
Cc1ccc(CNC(=O)CN2C(=O)COc3ccc(C)cc32)cc1,3,9,2,99,-6,12,.,.
O=C(CSc1nnc(-c2cccnc2)o1)Nc1ccc(Br)cc1,.,.,18*,.,.,-6,-5,-6
CC12CC3(C)CC(C)(C1)CC(C(=O)NCC(=O)O)(C2)C3,7,1,0,101,21,-9,.,.
O=C(Nc1ccc([N+](=O)[O-])cc1)Nc1ccc(Cl)cc1F,28,5,-4,81,2,30,.,.
COc1ccc(-c2csc(NC(=S)NC(=O)c3ccc(S(=O)(=O)N(C)C)cc3)n2)cc1OC,.,.,-2,.,.,42,.,.
CCOc1ccc(NC(=O)c2cccnc2SC)cc1,17,-6,-1,90,39,3,.,.
Cc1cc(C)n(C(=O)c2c([N+](=O)[O-])cnn2C)n1,6,-2,72*,98,9,5,-4,-10
CC(C)(C)c1ccc(C(=O)NNC(=O)c2ccncc2)cc1,.,.,0,.,.,14,.,.
COC(=O)c1ccc(COc2ccc3c(C)c(C)c(=O)oc3c2)o1,23,-12,18*,82,10,3,76*,-17
COc1cc(CCC(=O)Nc2c(C(=O)N3CCN(c4ccccc4OC)CC3)oc3ccccc23)on1,.,.,1,.,.,4,.,.
Cc1ccccc1Nc1nc(N)nc(COC(=O)c2ccc3c(c2)OCCO3)n1,.,.,.,.,.,9,.,.
CC(SC1=NCCS1)C(=O)Nc1nnc(-c2ccc(F)cc2)s1 (centres undefined),22,-17,-3,89,-17,6,.,.
Cc1nc(CS(=O)(=O)c2ccc(Cl)cc2)sc1C(=O)O,.,.,33*,.,-11,-19,49*,1
Cc1ccc(NCc2nc3ccccc3n2C)c(C)c1,.,.,28*,.,.,83*,45*,39*
CCCS(=O)(=O)c1cnc(C2COc3ccccc3O2)nc1N (centres undefined),.,.,93*,.,.,40,88*,80*
Cc1ccc(C(=O)N2CCCC2)cc1S(=O)(=O)N1CCOCC1,.,.,-3,.,.,9,.,.
O=C(Nc1ccc2c(c1)OCO2)Nc1ccc(Br)cn1,-7,-53,-3,108,18,10,.,.
COc1ccc(-c2[nH]ncc2-c2nc(C)cs2)c(O)c1,8,0,1,98,9,-4,.,.
O=C(O)c1ccc2c3c(cccc13)C(=O)N(c1ccccc1)C2=O,-28,1,-3,130,-2,-7,.,.
SMILES,STAT3 blocker,STAT1 blocker,HSP90 inh,STAT3 activator,PPC-1+TRAIL kill,TRAIL sens C8,HSP90 confirm,luciferase ctr
Cc1c(/C(O)=C2\C(=O)C(=O)N(CCN(C)C)C2c2ccccc2)cnn1-c1ccccc1 (centres undefined),.,.,27*,.,4,-6,12,-8
CC(=O)c1ccc(NC(=O)c2cnn3ccccc23)cc1,83*,85*,42*,36,33,3,63*,12*
CNc1ccccc1C(=O)OCC(=O)N1CCN(c2ccc(OC)cc2)CC1,.,.,2,.,.,7,.,.
Nc1nnc(-c2cc3ccccc3oc2=O)s1,-4,-33,-3,104,30,-3,.,.
O=C(Cc1ccccc1)NNC1=NS(=O)(=O)c2ccccc21,3,-4,-4,101,7,7,.,.
c1csc(-c2ccc(N3CCOCC3)nn2)c1,.,.,28*,.,.,60*,34*,17*
COc1ccc(C(=O)NC2CCN(C(=S)Nc3cc(C)ccc3C)CC2)cc1,0,0,-1,102,20,-8,.,.
O=C(O)c1cccc(Nc2ccnc(Nc3cccc(C(=O)O)c3)n2)c1,.,.,37*,.,.,-1,40*,58*
O=C(NCc1cccnc1)c1cccc(S(=O)(=O)Nc2ccc(F)cc2)c1,.,.,.,.,.,28,.,.
COc1ccc(CC(=O)Oc2cc(C)ccc2C)cc1,.,.,17*,.,.,11,-5,-7
CCOc1ccc(C(=O)Nc2ccc3c(c2)OCCO3)cc1,.,.,22*,.,.,55*,37*,16*
NNc1ccc2c(C(F)(F)F)cc(C(F)(F)F)nc2n1,-4,3,-2,105,15,43,.,.
COc1ccc(S(=O)(=O)N(C)CC(=O)NC2CCCC2)cc1OC,.,.,-5,.,.,-13,.,.
CC(C)C(=O)N(Cc1cc(=O)[nH]c2ccccc12)c1ccccc1,-16,-1,81*,120,12,-11,-7,-7
O=C(Nc1ccccc1)Nc1cccc(Cl)c1,-2,-9,3,101,18,1,.,.
CN(C)C(CNC(=S)Nc1cccc(Cl)c1)c1cccnc1 (centres undefined),7,2,-4,96,-3,-4,.,.
N#C/C(=C(/O)CSc1n[nH]c(N)n1)c1nc2ccccc2[nH]1,.,.,-3,.,19,6,.,.
COc1ccc(C(=O)Nc2ccccc2C(=O)N/N=C/c2cccc3ccccc23)cc1,80*,39*,35*,32,90*,95*,80*,51*
Cc1ccc(S(=O)(=O)NC(=NC2CCCCC2)c2ccccc2)cc1,.,.,-1,.,.,-18,.,.
Cn1c(CC(=O)NNC(=O)c2cncc(Br)c2)nc2ccccc21,.,.,.,.,.,-21,.,.
c1ccc(-c2noc(-c3ccc4ccccc4c3)n2)nc1,113*,88*,78*,9,24,87*,97*,92*
Cc1ccccc1N(Cc1cc(=O)[nH]c2ccccc12)C(=O)CCl,.,.,0,.,.,12,.,.
Cc1cc(C(=O)Cn2nc(C(=O)O)c3ccccc3c2=O)c(C)n1-c1ccccc1,15,-8,25*,91,48,76*,62*,31*
